# In ChEMBL document CHEMBL1154362, “Lead optimization and structure-based design of potent and bioavailable deoxycytidine kinase inhibitors” (Bioorg Med Chem Lett, 2009):
# Calls of active or inactive are those of the source. No cut-off for these calls is given here.
# Molecular target: T1, Deoxycytidine kinase (Homo sapiens, UniProt P27707)
# Test: Inhibition of human deoxycytidine kinase by lysate filter binding assay
# Details: not given
# Target sequence in this assay (P27707 whole entry): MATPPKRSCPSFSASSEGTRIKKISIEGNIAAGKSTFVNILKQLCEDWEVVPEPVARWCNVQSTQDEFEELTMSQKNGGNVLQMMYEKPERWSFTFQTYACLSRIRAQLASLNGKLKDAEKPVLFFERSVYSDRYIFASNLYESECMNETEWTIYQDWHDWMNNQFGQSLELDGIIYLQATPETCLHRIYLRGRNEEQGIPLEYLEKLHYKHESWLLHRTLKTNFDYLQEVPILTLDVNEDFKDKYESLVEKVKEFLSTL
row,Structure (SMILES),IC50 [µM]
1,COc1ccc(-c2cccc(S(=O)(=O)N[C@H]3CC[C@H](n4cc(F)c(N)nc4=O)C3)c2)cc1,0.064
2,Nc1nc(=O)n([C@H]2CC[C@H](NC(=O)c3cc(-c4cc5ccccc5s4)ccn3)C2)cc1F,0.0017
3,Nc1nc(=O)n([C@H]2CC[C@H](NC(=O)c3cccc(-c4cccc(Cl)c4)c3)C2)cc1F,0.023
4,COc1ccc(-c2cccc(C(=O)N[C@H]3CC[C@H](n4cc(F)c(N)nc4=O)C3)c2)cc1,0.03
5,Nc1nc(=O)n([C@H]2CC[C@H](NC(=O)c3cccc(-c4ccc(Cl)cc4)c3)C2)cc1F,0.042

# Now from value to compound:
row,IC50 [µM],Structure (SMILES)
1,0.021,Cc1cc(Cl)ccc1-c1cccc(S(=O)(=O)N[C@H]2CC[C@H](n3cc(F)c(N)nc3=O)C2)c1
2,3.6,Nc1nc(=O)n([C@H]2CC[C@H](NS(=O)(=O)c3ccccc3)C2)cc1F
3,0.35,Nc1nc(=O)n([C@H]2CC[C@H](NS(=O)(=O)c3ccc(-c4ccccc4)cc3)C2)cc1F
4,0.12,Nc1nc(=O)n([C@H]2CC[C@H](NS(=O)(=O)c3cccc(-c4ccccc4)c3)C2)cc1F
5,0.045,Nc1nc(=O)n([C@H]2CC[C@H](NS(=O)(=O)c3cccc(-c4ccccc4Cl)c3)C2)cc1F
6,0.049,N#Cc1ccc(-c2cccc(S(=O)(=O)N[C@H]3CC[C@H](n4cc(F)c(N)nc4=O)C3)c2)cc1

# System: not listed separately
# Test: AUC ((0 to infinity)) in mouse at 10 mg/kg, po
# Assay type: ADME, organism-based
# Parameters: time infinity, dose 10 mg/kg, route oral
# Details: plasma
# Method in brief: (§1)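 Mouse PK: single doses of 10 mpk po and 1 mpk iv, with blood sampled to measure compound levels. Clearance and volume came from the iv dose. AUC to infinity, Cmax and other parameters came from the po dosing data.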
row,AUC(0-inf) [µM·h],Structure (SMILES)
1,2.3,Cc1cc(Cl)ccc1-c1cccc(S(=O)(=O)N[C@H]2CC[C@H](n3cc(F)c(N)nc3=O)C2)c1
2,0.6,COc1ccc(-c2cccc(S(=O)(=O)N[C@H]3CC[C@H](n4cc(F)c(N)nc4=O)C3)c2)cc1
3,22,Nc1nc(=O)n([C@H]2CC[C@H](NC(=O)c3cc(-c4cc5ccccc5s4)ccn3)C2)cc1F
4,3.8,COc1ccc(-c2cccc(C(=O)N[C@H]3CC[C@H](n4cc(F)c(N)nc4=O)C3)c2)cc1
5,15.8,Nc1nc(=O)n([C@H]2CC[C@H](NC(=O)c3cccc(-c4ccc(Cl)cc4)c3)C2)cc1F

# System: not listed separately
# Test: Cmax in mouse at 10 mg/kg, po
# Assay type: ADME, organism-based
# Parameters: dose 10 mg/kg, route oral
# Details: in vivo
# Method in brief: as §1
row,Cmax [µM],Structure (SMILES)
1,1.5,Cc1cc(Cl)ccc1-c1cccc(S(=O)(=O)N[C@H]2CC[C@H](n3cc(F)c(N)nc3=O)C2)c1
2,0.3,COc1ccc(-c2cccc(S(=O)(=O)N[C@H]3CC[C@H](n4cc(F)c(N)nc4=O)C3)c2)cc1
3,7.4,Nc1nc(=O)n([C@H]2CC[C@H](NC(=O)c3cc(-c4cc5ccccc5s4)ccn3)C2)cc1F
4,3.4,COc1ccc(-c2cccc(C(=O)N[C@H]3CC[C@H](n4cc(F)c(N)nc4=O)C3)c2)cc1
5,16.2,Nc1nc(=O)n([C@H]2CC[C@H](NC(=O)c3cccc(-c4ccc(Cl)cc4)c3)C2)cc1F

# System: not listed separately
# Test: Half life in mouse at 10 mg/kg, po
# Assay type: ADME, organism-based
# Parameters: dose 10 mg/kg, route oral
# Details: in vivo
# Method in brief: as §1
row,half-life [min],Structure (SMILES)
1,96,Cc1cc(Cl)ccc1-c1cccc(S(=O)(=O)N[C@H]2CC[C@H](n3cc(F)c(N)nc3=O)C2)c1
2,72,COc1ccc(-c2cccc(S(=O)(=O)N[C@H]3CC[C@H](n4cc(F)c(N)nc4=O)C3)c2)cc1
3,90,Nc1nc(=O)n([C@H]2CC[C@H](NC(=O)c3cc(-c4cc5ccccc5s4)ccn3)C2)cc1F
4,96,COc1ccc(-c2cccc(C(=O)N[C@H]3CC[C@H](n4cc(F)c(N)nc4=O)C3)c2)cc1
5,48,Nc1nc(=O)n([C@H]2CC[C@H](NC(=O)c3cccc(-c4ccc(Cl)cc4)c3)C2)cc1F

# System: not listed separately
# Test: Tmax in mouse at 10 mg/kg, po
# Assay type: ADME, organism-based
# Parameters: dose 10 mg/kg, route oral
# Details: in vivo
# Method in brief: as §1
row,Tmax [min],Structure (SMILES)
1,18,Cc1cc(Cl)ccc1-c1cccc(S(=O)(=O)N[C@H]2CC[C@H](n3cc(F)c(N)nc3=O)C2)c1
2,48,COc1ccc(-c2cccc(S(=O)(=O)N[C@H]3CC[C@H](n4cc(F)c(N)nc4=O)C3)c2)cc1
3,36,Nc1nc(=O)n([C@H]2CC[C@H](NC(=O)c3cc(-c4cc5ccccc5s4)ccn3)C2)cc1F
4,18,COc1ccc(-c2cccc(C(=O)N[C@H]3CC[C@H](n4cc(F)c(N)nc4=O)C3)c2)cc1
5,18,Nc1nc(=O)n([C@H]2CC[C@H](NC(=O)c3cccc(-c4ccc(Cl)cc4)c3)C2)cc1F

# System: not listed separately
# Test: Bioavailability in mouse at 10 mg/kg, po
# Assay type: ADME, organism-based
# Details: in vivo
# Method in brief: as §1
row,bioavailability [%],Structure (SMILES)
1,15,Cc1cc(Cl)ccc1-c1cccc(S(=O)(=O)N[C@H]2CC[C@H](n3cc(F)c(N)nc3=O)C2)c1
2,9,COc1ccc(-c2cccc(S(=O)(=O)N[C@H]3CC[C@H](n4cc(F)c(N)nc4=O)C3)c2)cc1
3,42,Nc1nc(=O)n([C@H]2CC[C@H](NC(=O)c3cc(-c4cc5ccccc5s4)ccn3)C2)cc1F
4,17,COc1ccc(-c2cccc(C(=O)N[C@H]3CC[C@H](n4cc(F)c(N)nc4=O)C3)c2)cc1
5,12,Nc1nc(=O)n([C@H]2CC[C@H](NC(=O)c3cccc(-c4ccc(Cl)cc4)c3)C2)cc1F

# System: not listed separately
# Test: Terminal volume of distribution in mouse at 1 mg/kg, iv
# Assay type: ADME, organism-based
# Parameters: dose 1 mg/kg, route intravenous
# Details: in vivo, read-out: Vz
# Method in brief: as §1
row,Vd [L/kg],Structure (SMILES)
1,3,Cc1cc(Cl)ccc1-c1cccc(S(=O)(=O)N[C@H]2CC[C@H](n3cc(F)c(N)nc3=O)C2)c1
2,4.4,COc1ccc(-c2cccc(S(=O)(=O)N[C@H]3CC[C@H](n4cc(F)c(N)nc4=O)C3)c2)cc1
3,0.8,Nc1nc(=O)n([C@H]2CC[C@H](NC(=O)c3cc(-c4cc5ccccc5s4)ccn3)C2)cc1F
4,1.3,COc1ccc(-c2cccc(C(=O)N[C@H]3CC[C@H](n4cc(F)c(N)nc4=O)C3)c2)cc1
5,0.2,Nc1nc(=O)n([C@H]2CC[C@H](NC(=O)c3cccc(-c4ccc(Cl)cc4)c3)C2)cc1F

# System: not listed separately
# Test: Clearance in mouse at 1 mg/kg, iv
# Assay type: ADME, organism-based
# Parameters: dose 1 mg/kg, route intravenous
# Details: in vivo
# Method in brief: as §1
row,clearance [mL/min/kg],Structure (SMILES)
1,23,Cc1cc(Cl)ccc1-c1cccc(S(=O)(=O)N[C@H]2CC[C@H](n3cc(F)c(N)nc3=O)C2)c1
2,63,COc1ccc(-c2cccc(S(=O)(=O)N[C@H]3CC[C@H](n4cc(F)c(N)nc4=O)C3)c2)cc1
3,7,Nc1nc(=O)n([C@H]2CC[C@H](NC(=O)c3cc(-c4cc5ccccc5s4)ccn3)C2)cc1F
4,18,COc1ccc(-c2cccc(C(=O)N[C@H]3CC[C@H](n4cc(F)c(N)nc4=O)C3)c2)cc1
5,3,Nc1nc(=O)n([C@H]2CC[C@H](NC(=O)c3cccc(-c4ccc(Cl)cc4)c3)C2)cc1F

# System: Liver microsomes
# Test: Stability in human liver microsomes
# Assay type: ADME, Microsome
# Details: not given
row,Stability,Structure (SMILES)
1,Stable,Nc1nc(=O)n([C@H]2CC[C@H](NC(=O)c3cc(-c4cc5ccccc5s4)ccn3)C2)cc1F

# System: not listed separately
# Test: Stability in mouse liver microsomes
# Assay type: ADME, Microsome
# Details: not given
row,Stability,Structure (SMILES)
1,Stable,Nc1nc(=O)n([C@H]2CC[C@H](NC(=O)c3cc(-c4cc5ccccc5s4)ccn3)C2)cc1F

# Molecular target: Deoxycytidine kinase (Mus musculus, UniProt P43346)
# Sequence (P43346 whole entry): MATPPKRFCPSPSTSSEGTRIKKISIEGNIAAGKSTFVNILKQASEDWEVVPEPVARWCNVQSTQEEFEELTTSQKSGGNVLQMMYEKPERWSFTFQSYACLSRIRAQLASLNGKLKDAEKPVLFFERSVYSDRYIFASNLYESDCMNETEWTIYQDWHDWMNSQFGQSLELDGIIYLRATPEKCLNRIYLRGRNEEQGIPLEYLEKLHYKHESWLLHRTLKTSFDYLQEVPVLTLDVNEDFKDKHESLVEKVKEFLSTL
# Test: Inhibition of deoxycytidine kinase in anti CD3 and anti CD28 -stimulated mouse T cells assessed as reduction in [3H]deoxycitidine incorporation
# Assay type: cell-based, T-cell
# Details: not given
row,EC50 [µM],Structure (SMILES)
1,0.017,Nc1nc(=O)n([C@H]2CC[C@H](NC(=O)c3cc(-c4cc5ccccc5s4)ccn3)C2)cc1F

# Molecular target: T1, Deoxycytidine kinase
# Test: Inhibition of deoxycytidine kinase in anti CD3 and anti CD28 -stimulated human T cells assessed as reduction in [3H]deoxycitidine incorporation
# Assay type: cell-based, T-cell
# Details: not given
# Target sequence in this assay (P27707 whole entry): as the sequence (P27707 whole entry) above
row,EC50 [µM],Structure (SMILES)
1,0.09,Nc1nc(=O)n([C@H]2CC[C@H](NC(=O)c3cc(-c4cc5ccccc5s4)ccn3)C2)cc1F

# Molecular target: T1, Deoxycytidine kinase
# Test: Inhibition of deoxycytidine kinase in anti CD3 and anti CD28 -stimulated human T cells assessed as reduction in deoxythymidine incorporation
# Assay type: cell-based
# Details: T-cell
# Target sequence in this assay (P27707 whole entry, looked up): as the sequence (P27707 whole entry) above
row,Activity,Structure (SMILES)
1,inactive,Nc1nc(=O)n([C@H]2CC[C@H](NC(=O)c3cc(-c4cc5ccccc5s4)ccn3)C2)cc1F

# Molecular target: Deoxycytidine kinase (Mus musculus) (UniProt P43346)
# Sequence (P43346 whole entry, looked up): as the sequence (P43346 whole entry) above
# Test: Inhibition of deoxycytidine kinase in anti CD3 and anti CD28 -stimulated mouse T cells assessed as reduction in deoxythymidine incorporation
# Assay type: cell-based
# Details: T-cell
row,Activity,Structure (SMILES)
1,inactive,Nc1nc(=O)n([C@H]2CC[C@H](NC(=O)c3cc(-c4cc5ccccc5s4)ccn3)C2)cc1F

# System: Mus musculus
# Test: Inhibition of deoxycytidine kinase in anti CD3 -stimulated mouse assessed as reduction in [3H]deoxycytidine incorporation at 100 mg/kg, po treated 1 day before, day 0 and day 1 after anti CD3 challenge measured on day 2
# Assay type: functional, organism-based
# Parameters: dose 100 mg/kg
# Details: not given
# Method in brief: (§2)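 In vivo mouse dCK inhibition. Compound was given by oral gavage on day -1, day 0 and day 1. Anti-CD3 (0.5 µg/g body wt) was given ip on day 0, after the second dose. […] (100 µCi/animal) was given ip on day 1. Spleens were harvested on day 2 and dissociated into single-cell suspensions normalized to 30 mg/ml by spleen weight. Aliquots were filtered onto glass fibre and counted by liquid scintillation. n = 6-8 mice per group; controls were vehicle and no anti-CD3.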
row,Structure (SMILES),Activity
1,Nc1nc(=O)n([C@H]2CC[C@H](NC(=O)c3cc(-c4cc5ccccc5s4)ccn3)C2)cc1F,Active

# System: Mus musculus
# Test: Inhibition of deoxycytidine kinase in anti CD3 -stimulated po dosed mouse assessed as reduction in [3H]deoxycytidine incorporation treated 1 day before, day 0 and day 1 after anti CD3 challenge measured on day 2
# Assay type: functional, organism-based
# Details: not given
# Method in brief: as §2
row,Activity,Structure (SMILES)
1,Dose-dependent effect,Nc1nc(=O)n([C@H]2CC[C@H](NC(=O)c3cc(-c4cc5ccccc5s4)ccn3)C2)cc1F
